Pf Dd2 inh – P. falciparum Dd2 growth inhibitors, primary screen, SYBR Green fluorescence, single dose replicates; activity change, % at 10 µM; AID 1159554, 2015; 72 h; hits give low values; actives 2.3% (n = 94,000); in the data active = activity change below about -80%; inconclusive = no clear call, values can overlap the other calls
IDH1 mut inh – inhibitors of IDH1 R132H reductase, primary screen, biochemical, plate reader, single point | AID 624101, 2012 | inhibition, % at 10 µM | diaphorase/resazurin fluorescence, 60 min | actives 0.18% (n = 70,000); in the data active = inhibition above about 34%; inconclusive = no clear call, values can overlap the other calls; inactive = below about 11%;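 also: 0% = DMSO and 100% = no enzyme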
GASC1 inh – inhibitors of GASC-1 (KDM4C) histone demethylase, primary screen, biochemical, single concentration HTS. GST-KDM4C 2-372, H3K9me3 peptide, LANCE TR-FRET. actives 0.15% (n = 96,000). inhibition, % at 12.5 µM. AID 720574, 2013;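 active = mean replicate inhibition above about 25%, with at least 55% of replicates also reaching it, limit read from the data, passing the limit was not always enough; inconclusive = only one of those two conditions met; inactive = neither condition met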
Target sequence (Q9H3R0 2-372 limits assumed): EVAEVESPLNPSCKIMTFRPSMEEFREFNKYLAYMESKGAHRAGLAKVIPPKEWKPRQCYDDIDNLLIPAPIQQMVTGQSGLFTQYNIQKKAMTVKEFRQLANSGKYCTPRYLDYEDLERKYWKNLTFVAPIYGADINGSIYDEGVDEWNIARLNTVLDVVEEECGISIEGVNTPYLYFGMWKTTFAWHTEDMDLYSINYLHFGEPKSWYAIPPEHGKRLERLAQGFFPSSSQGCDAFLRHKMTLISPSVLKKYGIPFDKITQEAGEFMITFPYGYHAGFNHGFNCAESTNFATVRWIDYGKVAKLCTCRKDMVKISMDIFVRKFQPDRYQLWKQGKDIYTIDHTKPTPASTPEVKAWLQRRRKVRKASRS
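Assay system: GST-GASC-1 enzyme fragment 2-372 | Amount: 10 nM enzyme | Medium: HEPES buffer, pH 7.5, plus ascorbate | Reagent: H3K9me3 peptide substrate, Fe(II), 2-oxoglutarate | Doses: Single-point compound screen | Incubation: 30 min demethylation and 1 h detection at room temperature | Measured by: LANCE TR-FRET, excitation 340 nm, emissions 618 and 671 nm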
T cruzi growth-1 – T. cruzi intracellular proliferation inhibitors, primary screen, cell-based, beta-gal Tulahuen parasites, NIH3T3 host, luminescence | AID 624255, 2012 | actives 5.9% (n = 77,000) | inhibition, % at 8.34 µM | T. cruzi beta-gal in NIH3T3, GalScreen luminescence, 90 h;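 active = mean inhibition above about 93%, with at least 55% of replicates each passing it, limit read from the data, passing the limit was not always enough; inconclusive = only one of those two conditions holds; inactive = neither condition holds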
T cruzi growth-2 – T. cruzi intracellular proliferation inhibitors, confirmation, cell-based, NIH3T3 host, beta-gal parasite, luminescence, cherry-pick; shares compounds with T cruzi growth-1; T. cruzi beta-gal in NIH3T3, GalScreen luminescence, 90 h; inhibition, % at 8.35 µM; actives 72% (n = 5,600); AID 651739, 2012;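 active = mean replicate inhibition above about 95% and at least 55% of replicates individually reaching it, limit read from the data; inconclusive = only one of the two criteria is met; inactive = neither criterion is met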
T cruzi growth-3 – inhibitors of intracellular T. cruzi replication, confirmation, NIH3T3 host cells, beta-gal parasites, cherry-pick, set 2 | actives 21% (n = 5,600) | inhibition, % at 2.09 µM | T. cruzi beta-gal in NIH3T3, GalScreen luminescence, 90 h | shares compounds with T cruzi growth-1;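 active = mean inhibition above about 95%, with at least 55% of replicates also reaching it, limit read from the data; inconclusive = meets just one of the two conditions; inactive = meets neither condition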;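 also: plate controls were neutral control median for no effect and positive control median for full effect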
3T3 cytotox – cytotoxicity in mouse NIH/3T3 fibroblasts, confirmation, cytotoxicity control for T. cruzi proliferation inhibitor project, cell-based, cherry-pick, single point | shares compounds with T cruzi growth-1 | NIH/3T3 viability, CellTiter-Glo ATP luminescence, 90 h | cytotoxicity (signal decrease), % at 8.35 µM | actives 14% (n = 5,600) | AID 651742, 2012;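 active = mean signal decrease across replicates above about 35% based on untreated-well scatter, with enough replicates individually passing, limit read from the data; inconclusive = no rule stated though some were filed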;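 also: 0% = median of neutral control wells and 100% = median of positive control wells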
3T3 cytotox 2 – NIH/3T3 fibroblast cytotoxicity, confirmation, cytotoxicity control, cell-based, cherry-pick, single point, set 2; shares compounds with T cruzi growth-1; NIH/3T3 viability, CellTiter-Glo ATP luminescence, 90 h; inhibition, % at 24.9 µM; actives 56% (n = 5,600); AID 651744, 2012;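 active = mean loss of cell viability signal at or above a set limit, and enough replicates individually reaching it; inconclusive = meets only the mean limit or only the replicate share; inactive = meets neither condition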;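 also: 0% = median of neutral control wells and 100% = median of positive control wells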
Active calls of the source: *; ? = inconclusive; . = not tested or not shown. A selection: hits, their analogues and other compounds. The true share with any hit is near 5.8%.

SMILES	Pf Dd2 inh	IDH1 mut inh	GASC1 inh	T cruzi growth-1	T cruzi growth-2	T cruzi growth-3	3T3 cytotox	3T3 cytotox 2
COc1ccccc1C(=O)Oc1c(CN2CCOCC2)cc(Cl)c2cccnc12	.	-1	.	.	.	.	.	.
CO[C@@H]1CN(C)C(=O)c2ccc(NC(=O)NC3CCCCC3)cc2OC[C@@H](C)N(CCc2ccccc2)C[C@H]1C	-79	0	0	118*	110*	51	22	10
Cc1ccc(S(=O)(=O)Nc2ccc3c(c2)C(=O)N([C@H](C)CO)C[C@H](C)[C@@H](CN(C)Cc2ccc4c(c2)OCO4)OCCCC[C@H](C)O3)cc1	-76	.	-2	102*	108*	46	19	84*
COC(=O)CSc1nnc(-c2sc3ccccc3c2Cl)n1-c1ccc(OC)cc1	.	0	.	.	.	.	.	.
CN(CC(=O)Nc1ccccc1Br)S(=O)(=O)c1ccc2ccccc2c1	.	0	.	.	.	.	.	.
N#Cc1ccc(-c2ccc([C@@H]3[C@@H]4CN(S(=O)(=O)c5ccc(-c6ccccc6)cc5)C[C@H]3N4)cc2)cc1	-74	.	3	.	.	.	.	.
COc1ccc(S(=O)(=O)Nc2ccc3c(c2)CC(=O)N([C@H](C)CO)C[C@@H](C)[C@@H](CN(C)Cc2ccccc2)O3)cc1	-9	0	-1	87	.	.	.	.
O=C(Nc1ccc(F)cc1)N1CCCCN2[C@H](C1)[C@H](c1ccc(C3=CCCCC3)cc1)[C@@H]2CO	-24	.	-2	112*	106*	39	-1	86*
C[C@H](CO)N1C[C@H](C)[C@H](CN(C)S(=O)(=O)c2ccc(F)cc2)Oc2ncc(C#Cc3ccc(C(F)(F)F)cc3)cc2C1=O	-49	-1	-4	112*	105*	103*	26	35*
C=CCN(CC=C)S(=O)(=O)c1ccc(C(=O)Nc2ccccc2-c2nc3ccccc3[nH]2)cc1	.	1	.	.	.	.	.	.
OC(CNCc1ccc(Cl)cc1Cl)Cn1c(-c2ccc(F)cc2)cc2ccccc21 (stereo unspecified)	.	0	.	.	.	.	.	.
OC[C@@H]1[C@H](c2ccc(Br)cc2)[C@@H]2CN(Cc3cncnc3)CCCCN12	-8	.	-1	96*	77	66	-7	-2
CN(C)C(=O)c1cccc(-c2ccc3c(c2)[C@@H]2[C@@H](CCN2S(=O)(=O)c2cn(C)cn2)[C@@H](CO)N3)c1	16	.	0	?	103*	40	14	-9
Cc1nn(C(C)C(=O)Nc2ccc(F)c(Cl)c2)c(C)c1[N+](=O)[O-] (stereo unspecified)	.	1	.	.	.	.	.	.
OC[C@@H]1[C@H](c2ccc(C3=CCCCC3)cc2)[C@@H]2CN(CCC(F)(F)F)CCCCN12	-58	.	0	?	96*	105*	70*	106*
CS(=O)(=O)N(CC(=O)Nc1c(F)cccc1F)C1CCCCC1	.	0	.	.	.	.	.	.
CC(=O)NC[C@H]1[C@@H](c2ccccc2)[C@H](CO)N1C(=O)Cc1cccnc1	-13	.	1	66	.	.	.	.
C[C@H]1CN([C@@H](C)CO)S(=O)(=O)c2ccc(/C=C/c3ccccc3)cc2O[C@H]1CN(C)C(=O)Nc1cc(F)ccc1F	-60	-1	-1	.	.	.	.	.
COc1ccc(C#Cc2ccc([C@@H]3[C@@H](CO)N4CCCCN(Cc5ccncc5)C[C@H]34)cc2)cc1	-74	.	2	?	100*	?	89*	105*
CCOC(=O)CSc1n[nH]c(-c2ccc(Cl)cc2)n1	.	1	.	.	.	.	.	.
CCn1c(SCC(=O)Nc2ccccc2OC)nnc1-c1ccncc1	.	0	.	.	.	.	.	.
Cc1noc(C)c1S(=O)(=O)Nc1ccc2c(c1)C(=O)N([C@@H](C)CO)C[C@H](C)[C@@H](CN(C)Cc1ccc(C(F)(F)F)cc1)OCCCC[C@@H](C)O2	-8	4	2	98*	?	?	18	105*
C[C@H](CO)N1C[C@H](C)[C@H](CN(C)S(=O)(=O)c2ccccc2F)Oc2cc(C#Cc3cccc(F)c3)ccc2S1(=O)=O	-16	0	13	109*	103*	43	17	11
COc1cccc(S(=O)(=O)N2CCCCN3[C@@H](CO)[C@@H](c4ccc(C#CC5CC5)cc4)[C@@H]3C2)c1	-67	.	-1	53	.	.	.	.
COc1ccc(NC(=O)Nc2ccc3c(c2)C(=O)N([C@H](C)CO)C[C@@H](C)[C@H](CN(C)Cc2ccc(Cl)c(Cl)c2)OCCCC[C@H](C)O3)cc1	-62	.	-2	121*	93	107*	9	17
SMILES	Pf Dd2 inh	IDH1 mut inh	GASC1 inh	T cruzi growth-1	T cruzi growth-2	T cruzi growth-3	3T3 cytotox	3T3 cytotox 2
C[C@H]1CCCCO[C@@H](CN(C)S(=O)(=O)c2ccccc2)[C@@H](C)CN([C@@H](C)CO)C(=O)c2cc(N(C)C)ccc2O1	-60	-1	0	107*	69	14	19	17
Cc1ccc(-c2ccc3c(c2)O[C@H](CN(C)Cc2ccccn2)[C@@H](C)CN([C@H](C)CO)S3(=O)=O)cc1	-40	0	2	91	.	.	.	.
C[C@H](CO)N1C[C@H](C)[C@@H](CN(C)C(=O)Cc2ccncc2)Oc2ncc(C#Cc3ccccc3F)cc2C1=O	-77	.	1	?	112*	63	18	?
C[C@@H]1CN([C@@H](C)CO)C(=O)c2cc(NS(=O)(=O)c3ccccc3)ccc2O[C@@H]1CN(C)Cc1ccc2c(c1)OCO2	-2	-12	2	102*	-31	11	-5	18
C[C@@H]1CN([C@@H](C)CO)C(=O)c2cc(NC(=O)c3ccccc3)ccc2O[C@@H](C)CCCCO[C@H]1CN(C)S(=O)(=O)c1ccc(F)cc1	?	0	0	.	.	.	.	.
CCNC(=O)[C@@H]1[C@@H](CO)[C@@H]2Cn3c(ccc(-c4ccccc4OC)c3=O)[C@@H]2N1S(C)(=O)=O	1	.	1	111*	-99	8	-26	-52
CCc1ccc(NC(=O)CSc2nc(C)cc(C)n2)cc1	.	0	.	.	.	.	.	.
